From ChEMBL document CHEMBL2331439 (J Med Chem, 2013)
The source made the active and inactive calls. The calls are words filed in the database; no cut-off is given here.

Columns and labels:
[1] = molecular target: Proto-oncogene tyrosine-protein kinase receptor Ret (Homo sapiens) (UniProt P07949); test: Inhibition of recombinant RET (unknown origin) at 5 uM by FRET-based Z'-LYTE assay
Outline: (§1)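 Z'-LYTE FRET peptide (coumarin/fluorescein) phosphorylation was followed by protease development. Wells included a protease control for interference with development and a fluorescence control for interference with the FRET read. Values above 100% or below 0% were treated as maximal or no inhibition.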

[2] = molecular target: Angiopoietin-1 receptor (Homo sapiens) (UniProt Q02763); test: Inhibition of recombinant TEK (unknown origin) at 5 uM by FRET-based Z'-LYTE assay; outline: as §1
Sequence of Angiopoietin-1 receptor (Homo sapiens) (Q02763 whole entry): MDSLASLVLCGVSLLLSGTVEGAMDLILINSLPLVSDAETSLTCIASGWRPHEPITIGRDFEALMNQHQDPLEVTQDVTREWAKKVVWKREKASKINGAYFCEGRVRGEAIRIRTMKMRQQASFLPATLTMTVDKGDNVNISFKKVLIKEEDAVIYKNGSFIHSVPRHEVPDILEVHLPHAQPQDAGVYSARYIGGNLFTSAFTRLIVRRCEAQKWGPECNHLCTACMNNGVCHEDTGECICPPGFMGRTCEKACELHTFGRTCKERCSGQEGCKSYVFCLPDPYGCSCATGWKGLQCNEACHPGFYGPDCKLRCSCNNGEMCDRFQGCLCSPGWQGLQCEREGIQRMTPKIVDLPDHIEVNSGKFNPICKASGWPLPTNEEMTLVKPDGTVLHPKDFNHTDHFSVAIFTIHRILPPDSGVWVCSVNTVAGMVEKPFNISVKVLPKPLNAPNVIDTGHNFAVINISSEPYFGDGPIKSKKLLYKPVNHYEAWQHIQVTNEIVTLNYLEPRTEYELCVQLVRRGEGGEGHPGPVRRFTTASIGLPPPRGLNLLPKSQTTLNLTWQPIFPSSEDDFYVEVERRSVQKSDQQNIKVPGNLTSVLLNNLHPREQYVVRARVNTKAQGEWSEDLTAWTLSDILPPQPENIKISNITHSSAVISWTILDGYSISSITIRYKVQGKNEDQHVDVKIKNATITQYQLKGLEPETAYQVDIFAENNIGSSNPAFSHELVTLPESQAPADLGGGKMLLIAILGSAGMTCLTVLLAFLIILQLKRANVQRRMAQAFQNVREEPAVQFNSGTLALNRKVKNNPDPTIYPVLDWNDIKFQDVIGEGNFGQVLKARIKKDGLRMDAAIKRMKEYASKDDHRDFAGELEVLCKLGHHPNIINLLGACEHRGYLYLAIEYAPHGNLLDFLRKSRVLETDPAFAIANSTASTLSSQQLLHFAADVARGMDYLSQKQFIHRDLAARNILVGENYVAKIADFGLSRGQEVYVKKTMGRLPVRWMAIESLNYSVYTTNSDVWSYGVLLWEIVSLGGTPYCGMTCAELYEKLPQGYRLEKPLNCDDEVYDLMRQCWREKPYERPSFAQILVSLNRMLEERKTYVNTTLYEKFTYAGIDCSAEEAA

[3] = molecular target: MAP kinase-activated protein kinase 2 (Homo sapiens, UniProt P49137); test: Inhibition of recombinant MAPKAPK2 (unknown origin) by FRET-based Z'-LYTE assay
Sequence of MAP kinase-activated protein kinase 2 (P49137 whole entry): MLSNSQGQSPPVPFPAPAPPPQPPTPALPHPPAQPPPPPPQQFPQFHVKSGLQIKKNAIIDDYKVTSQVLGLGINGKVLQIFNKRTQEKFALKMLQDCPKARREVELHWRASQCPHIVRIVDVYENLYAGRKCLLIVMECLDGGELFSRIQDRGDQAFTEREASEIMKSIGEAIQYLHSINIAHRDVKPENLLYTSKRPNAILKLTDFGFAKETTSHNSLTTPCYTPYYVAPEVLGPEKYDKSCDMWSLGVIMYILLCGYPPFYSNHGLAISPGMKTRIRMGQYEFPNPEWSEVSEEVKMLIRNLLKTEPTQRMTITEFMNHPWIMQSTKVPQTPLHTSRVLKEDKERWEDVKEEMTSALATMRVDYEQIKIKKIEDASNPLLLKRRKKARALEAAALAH

[4] = molecular target: T1, Mitogen-activated protein kinase 1 (Homo sapiens, UniProt P28482); test: Competitive inhibition of recombinant ERK2 (unknown origin) by FRET-based Z'-LYTE assay
T1 sequence (P28482 whole entry): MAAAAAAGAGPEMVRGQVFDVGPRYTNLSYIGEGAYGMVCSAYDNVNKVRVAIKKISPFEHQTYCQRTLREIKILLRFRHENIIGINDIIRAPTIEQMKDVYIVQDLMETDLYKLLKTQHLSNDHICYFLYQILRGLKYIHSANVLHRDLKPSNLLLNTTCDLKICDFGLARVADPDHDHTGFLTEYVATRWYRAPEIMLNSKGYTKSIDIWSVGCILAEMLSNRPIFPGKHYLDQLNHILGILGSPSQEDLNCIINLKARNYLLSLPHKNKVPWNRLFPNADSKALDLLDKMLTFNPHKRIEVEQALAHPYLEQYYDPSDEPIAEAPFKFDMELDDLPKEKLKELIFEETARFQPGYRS

[5] = molecular target: Vascular endothelial growth factor receptor 2 (Homo sapiens, UniProt P35968); test: Inhibition of recombinant KDR (unknown origin) by FRET-based Z'-LYTE assay
Sequence of Vascular endothelial growth factor receptor 2 (P35968 whole entry): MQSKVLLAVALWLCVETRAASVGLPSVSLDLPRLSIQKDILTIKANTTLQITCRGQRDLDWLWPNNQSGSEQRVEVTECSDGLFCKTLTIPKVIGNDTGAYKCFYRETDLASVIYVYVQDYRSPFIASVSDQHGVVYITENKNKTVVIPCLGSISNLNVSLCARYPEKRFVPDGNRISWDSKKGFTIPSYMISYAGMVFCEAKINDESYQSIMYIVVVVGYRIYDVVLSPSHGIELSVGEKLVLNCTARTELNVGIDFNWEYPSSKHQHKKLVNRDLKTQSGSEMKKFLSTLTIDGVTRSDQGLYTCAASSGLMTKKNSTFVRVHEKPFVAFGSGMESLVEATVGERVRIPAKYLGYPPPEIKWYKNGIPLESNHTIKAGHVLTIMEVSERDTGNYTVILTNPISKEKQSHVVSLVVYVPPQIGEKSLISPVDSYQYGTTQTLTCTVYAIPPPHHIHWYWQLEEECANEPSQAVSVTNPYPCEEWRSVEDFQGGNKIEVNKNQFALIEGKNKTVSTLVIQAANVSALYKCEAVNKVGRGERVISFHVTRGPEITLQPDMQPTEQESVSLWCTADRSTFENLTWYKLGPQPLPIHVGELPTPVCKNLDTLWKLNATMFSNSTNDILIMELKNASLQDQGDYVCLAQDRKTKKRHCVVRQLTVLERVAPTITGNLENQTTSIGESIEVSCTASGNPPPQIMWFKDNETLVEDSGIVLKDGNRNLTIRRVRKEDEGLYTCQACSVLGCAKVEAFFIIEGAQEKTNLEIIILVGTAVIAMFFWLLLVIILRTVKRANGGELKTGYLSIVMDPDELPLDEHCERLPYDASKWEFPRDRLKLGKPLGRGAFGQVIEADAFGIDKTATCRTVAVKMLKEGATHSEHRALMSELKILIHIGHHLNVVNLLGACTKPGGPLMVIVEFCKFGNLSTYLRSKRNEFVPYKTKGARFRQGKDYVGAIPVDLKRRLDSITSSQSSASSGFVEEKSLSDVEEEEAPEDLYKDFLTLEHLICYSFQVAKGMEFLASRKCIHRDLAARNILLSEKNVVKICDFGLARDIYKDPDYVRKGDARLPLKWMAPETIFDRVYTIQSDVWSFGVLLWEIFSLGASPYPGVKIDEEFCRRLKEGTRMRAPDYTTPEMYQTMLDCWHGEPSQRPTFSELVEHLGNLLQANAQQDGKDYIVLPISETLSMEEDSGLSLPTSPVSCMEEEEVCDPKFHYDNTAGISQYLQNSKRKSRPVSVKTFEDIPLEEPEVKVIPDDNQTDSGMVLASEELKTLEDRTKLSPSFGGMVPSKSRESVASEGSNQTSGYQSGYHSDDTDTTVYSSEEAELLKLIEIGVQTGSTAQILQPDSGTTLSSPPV

[6] = molecular target: T2, Serine/threonine-protein kinase Nek1 (Homo sapiens, UniProt Q96PY6); test: Inhibition of recombinant NEK1 (unknown origin) by FRET-based Z'-LYTE assay
T2 sequence (Q96PY6 whole entry): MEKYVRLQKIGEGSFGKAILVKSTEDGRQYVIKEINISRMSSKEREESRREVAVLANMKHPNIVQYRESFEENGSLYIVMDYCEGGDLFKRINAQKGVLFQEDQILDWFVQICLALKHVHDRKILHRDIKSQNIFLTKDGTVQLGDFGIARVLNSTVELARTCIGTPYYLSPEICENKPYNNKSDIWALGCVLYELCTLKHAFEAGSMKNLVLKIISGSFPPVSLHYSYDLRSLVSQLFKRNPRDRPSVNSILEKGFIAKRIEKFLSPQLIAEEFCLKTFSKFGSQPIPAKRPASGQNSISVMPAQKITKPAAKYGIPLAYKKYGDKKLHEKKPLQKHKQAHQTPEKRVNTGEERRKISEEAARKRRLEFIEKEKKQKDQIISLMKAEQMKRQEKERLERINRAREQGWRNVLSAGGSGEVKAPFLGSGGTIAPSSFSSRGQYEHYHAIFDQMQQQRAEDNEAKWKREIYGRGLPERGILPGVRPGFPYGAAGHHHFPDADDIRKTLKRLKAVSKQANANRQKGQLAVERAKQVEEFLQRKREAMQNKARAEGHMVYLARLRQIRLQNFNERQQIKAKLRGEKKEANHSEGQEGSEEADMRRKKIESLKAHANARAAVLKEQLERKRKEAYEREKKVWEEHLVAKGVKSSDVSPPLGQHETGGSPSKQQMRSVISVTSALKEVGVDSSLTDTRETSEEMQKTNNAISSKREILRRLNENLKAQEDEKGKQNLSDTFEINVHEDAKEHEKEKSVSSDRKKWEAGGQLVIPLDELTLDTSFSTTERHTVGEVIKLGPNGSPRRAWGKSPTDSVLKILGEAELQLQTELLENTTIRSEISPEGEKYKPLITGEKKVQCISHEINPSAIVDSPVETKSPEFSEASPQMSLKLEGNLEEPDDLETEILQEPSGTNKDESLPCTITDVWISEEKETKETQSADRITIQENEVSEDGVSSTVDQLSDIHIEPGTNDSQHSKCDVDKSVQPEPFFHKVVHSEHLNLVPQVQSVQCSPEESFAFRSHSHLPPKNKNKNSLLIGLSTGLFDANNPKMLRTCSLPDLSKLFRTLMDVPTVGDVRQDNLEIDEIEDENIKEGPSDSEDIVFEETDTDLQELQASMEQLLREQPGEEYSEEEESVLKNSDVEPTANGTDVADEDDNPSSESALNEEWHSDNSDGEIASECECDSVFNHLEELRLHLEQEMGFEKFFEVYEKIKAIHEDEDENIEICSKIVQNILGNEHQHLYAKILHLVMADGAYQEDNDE

[7] = molecular target: T1, Mitogen-activated protein kinase 1; test: Inhibition of recombinant ERK2 (unknown origin) by FRET-based Z'-LYTE assay
[8] = molecular target: RAF proto-oncogene serine/threonine-protein kinase (Homo sapiens, UniProt P04049); test: Inhibition of recombinant RAF1 (unknown origin) by cascade reaction assay
[9] = molecular target: RAC-alpha serine/threonine-protein kinase (Homo sapiens, UniProt P31749); test: Inhibition of recombinant AKT1 (unknown origin) by FRET-based Z'-LYTE assay
Sequence of RAC-alpha serine/threonine-protein kinase (P31749 whole entry): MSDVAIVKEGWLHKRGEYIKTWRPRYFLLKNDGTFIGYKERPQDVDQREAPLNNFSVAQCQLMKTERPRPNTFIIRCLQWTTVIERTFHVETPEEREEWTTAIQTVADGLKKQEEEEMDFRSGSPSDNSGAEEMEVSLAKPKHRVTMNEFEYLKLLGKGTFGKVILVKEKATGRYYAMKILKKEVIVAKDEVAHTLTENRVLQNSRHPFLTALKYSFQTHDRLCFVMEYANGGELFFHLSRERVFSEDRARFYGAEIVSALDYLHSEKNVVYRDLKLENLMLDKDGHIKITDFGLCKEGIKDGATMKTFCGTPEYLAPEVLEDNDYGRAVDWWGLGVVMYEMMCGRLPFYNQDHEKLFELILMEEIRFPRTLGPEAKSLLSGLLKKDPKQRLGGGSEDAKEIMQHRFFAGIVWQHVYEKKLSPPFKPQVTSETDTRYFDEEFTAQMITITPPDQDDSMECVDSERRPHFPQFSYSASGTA

[10] = molecular target: Cyclin-dependent kinase 7/ cyclin H (Homo sapiens) (UniProt P51946+P50613); test: Inhibition of recombinant CDK7/cyclin H/MNAT1 (unknown origin) at 5 uM after 1 hr by FRET-based adapta assay; type: protein-complex assay
Outline: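 After inhibitor and all reaction components are added, the reaction runs for 1 h. ADP formed by the kinase displaces an antibody-tracer complex, so reduced ADP gives a high TR-FRET signal. Inhibition is calculated against a control.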

[11] = molecular target: Tyrosine-protein kinase JAK3 (Homo sapiens) (UniProt P52333); test: Inhibition of recombinant JAK3 (unknown origin) at 5 uM by FRET-based Z'-LYTE assay
Sequence of Tyrosine-protein kinase JAK3 (Homo sapiens) (P52333 whole entry): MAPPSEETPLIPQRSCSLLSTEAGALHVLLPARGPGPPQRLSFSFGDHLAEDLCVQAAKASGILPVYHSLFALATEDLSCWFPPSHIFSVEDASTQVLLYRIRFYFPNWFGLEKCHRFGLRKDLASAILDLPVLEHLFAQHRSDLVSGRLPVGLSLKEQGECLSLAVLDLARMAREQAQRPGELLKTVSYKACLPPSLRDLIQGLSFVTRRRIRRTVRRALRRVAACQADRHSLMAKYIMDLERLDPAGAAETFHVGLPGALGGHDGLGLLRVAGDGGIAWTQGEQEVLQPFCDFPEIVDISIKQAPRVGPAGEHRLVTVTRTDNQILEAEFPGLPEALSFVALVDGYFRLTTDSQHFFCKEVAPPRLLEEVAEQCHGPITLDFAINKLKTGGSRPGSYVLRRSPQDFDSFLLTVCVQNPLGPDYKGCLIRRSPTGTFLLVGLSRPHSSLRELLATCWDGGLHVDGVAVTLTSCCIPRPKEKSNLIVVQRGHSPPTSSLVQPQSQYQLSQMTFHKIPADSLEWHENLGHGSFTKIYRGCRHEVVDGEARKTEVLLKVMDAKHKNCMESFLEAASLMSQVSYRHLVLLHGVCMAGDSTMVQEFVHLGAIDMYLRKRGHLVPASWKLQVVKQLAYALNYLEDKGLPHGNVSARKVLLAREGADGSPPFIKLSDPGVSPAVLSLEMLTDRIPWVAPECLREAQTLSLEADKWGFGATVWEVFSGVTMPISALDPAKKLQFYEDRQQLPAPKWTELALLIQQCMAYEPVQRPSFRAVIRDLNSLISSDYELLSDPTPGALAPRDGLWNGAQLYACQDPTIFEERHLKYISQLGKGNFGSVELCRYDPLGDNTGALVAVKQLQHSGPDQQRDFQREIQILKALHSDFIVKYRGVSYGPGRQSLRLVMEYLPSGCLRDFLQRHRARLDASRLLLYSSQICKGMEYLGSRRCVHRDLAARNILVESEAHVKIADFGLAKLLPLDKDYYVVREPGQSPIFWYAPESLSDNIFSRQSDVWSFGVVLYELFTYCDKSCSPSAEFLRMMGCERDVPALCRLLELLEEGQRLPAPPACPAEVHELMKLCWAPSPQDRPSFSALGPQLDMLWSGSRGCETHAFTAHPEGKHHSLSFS
Outline: (§2)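 Single-point panel screen at 5 μM in duplicate. ATP is at the apparent Km of each kinase, and the Z'-LYTE FRET peptide substrate is used. Each point has two control wells: a protease control for interference with development and a fluorescence control for interference with the FRET read-out. Values above 100% are treated as maximal inhibition and values below 0% as none.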

[12] = molecular target: Inhibitor of nuclear factor kappa-B kinase subunit epsilon (Homo sapiens) (UniProt Q14164); test: Inhibition of recombinant IKBKE (unknown origin) at 5 uM by FRET-based Z'-LYTE assay; outline: as §2

inhibition [1]: 21% | inhibition [2]: 51% | IC50 [3]: 6.7 µM | inhibition [4]: Active | IC50 [5]: 0.66 µM | IC50 [6]: 0.5 µM | IC50 [7]: 4 µM | IC50 [8]: 1.6 µM | IC50 [9]: 0.02 µM | inhibition [10]: 3% | inhibition [11]: 15% | inhibition [12]: 15%
SMILES: O=C1/C(=C/c2ccccn2)CNC/C1=C\c1ccccn1
